Columns and labels:
A498 = assay: Growth inhibition of human A498 cells after 48 hrs by SRB assay; format: functional; settings: A498, 48 h
How it was run: (§1)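 NCI DTP panel cells grown in RPMI 1640 with 5% FBS and 2 mM L-glutamine, preincubated 24 h, then given five concentrations (10-fold or ½-log dilutions from DMSO stock) for 48 h at 37 °C. Cells fixed with TCA, stained with SRB, absorbance read at 515 nm, with time-zero plates as reference.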

DU-145 = assay: Growth inhibition of human DU145 cells after 48 hrs by SRB assay; format: functional; settings: DU-145, 48 h; how it was run: as §1
COLO 205 = assay: Growth inhibition of human COLO205 cells after 48 hrs by SRB assay; format: functional; settings: COLO 205, 48 h; how it was run: as §1
SK-MEL-28 = assay: Growth inhibition of human SK-MEL-28 cells after 48 hrs by SRB assay; format: functional; settings: SK-MEL-28, 48 h
How it was run: (§2)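 Run by the NCI Developmental Therapeutics Program: cells in RPMI 1640 with 5% FBS and 2 mM L-glutamine, plated at 5000–40,000 cells/well and grown 24 h before dosing. Drug (DMSO stock) given at five concentrations for 48 h at 37 °C, 5% CO2. Adherent cells fixed with cold TCA, stained with 0.4% SRB and read at 515 nm. GI50, TGI and LC50 taken from the time-zero, control and treated absorbances.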

NCI-H23 = assay: Growth inhibition of human NCI-H23 cells after 48 hrs by SRB assay; format: functional; settings: NCI-H23, 48 h; how it was run: as §1
K562 [1] = assay: Antiproliferative activity against human K562 cells at 10 uM after 48 hrs by trypan blue assay; format: functional; settings: K562, 48 h, read-out: GI
Malme-3M = assay: Growth inhibition of human MALME-3M cells after 48 hrs by SRB assay; format: functional; how it was run: as §1
PC-3 = assay: Growth inhibition of human PC3 cells after 48 hrs by SRB assay; format: functional; settings: PC-3, 48 h; how it was run: as §1
MDA-MB-435 = assay: Growth inhibition of human MDA-MB-435 cells after 48 hrs by SRB assay; format: functional; settings: MDA-MB-435, 48 h; how it was run: as §1
M14 = assay: Growth inhibition of human M14 cells after 48 hrs by SRB assay; format: functional; settings: M14, 48 h; how it was run: as §1
BT-549 = assay: Growth inhibition of human BT549 cells after 48 hrs by SRB assay; format: functional; settings: BT-549, 48 h; how it was run: as §1
RPMI-8226 = assay: Growth inhibition of human RPMI8226 cells after 48 hrs by SRB assay; format: functional; settings: RPMI-8226, 48 h; how it was run: as §1
SK-MEL-5 = assay: Growth inhibition of human SK-MEL-5 cells after 48 hrs by SRB assay; format: functional; settings: SK-MEL-5, 48 h; how it was run: as §2
MCF7 = assay: Growth inhibition of human MCF7 cells after 48 hrs by SRB assay; format: functional; settings: MCF7, 48 h; how it was run: as §1
SW-620 = assay: Growth inhibition of human SW620 cells after 48 hrs by SRB assay; format: functional; settings: SW-620, 48 h; how it was run: as §2
SF-295 = assay: Growth inhibition of human SF295 cells after 48 hrs by SRB assay; format: functional; settings: SF-295, 48 h; how it was run: as §1
MOLT-4 = assay: Growth inhibition of human MOLT4 cells after 48 hrs by SRB assay; format: functional; settings: MOLT-4, 48 h; how it was run: as §1
RXF 393 = assay: Growth inhibition of human RXF393 cells after 48 hrs by SRB assay; format: functional; settings: RXF 393, 48 h; how it was run: as §1
HCT-15 = assay: Growth inhibition of human HCT15 cells after 48 hrs by SRB assay; format: functional; settings: HCT-15, 48 h; how it was run: as §1
UO-31 = assay: Growth inhibition of human UO31 cells after 48 hrs by SRB assay; format: functional; settings: UO-31, 48 h; how it was run: as §2
SK-OV-3 = assay: Growth inhibition of human SKOV3 cells after 48 hrs by SRB assay; format: functional; settings: SK-OV-3, 48 h; how it was run: as §2
HL-60 = assay: Growth inhibition of human HL60 cells after 48 hrs by SRB assay; format: functional; settings: HL-60, 48 h; how it was run: as §1
KM12 = assay: Growth inhibition of human KM12 cells after 48 hrs by SRB assay; format: functional; settings: KM12, 48 h; how it was run: as §1
UACC-62 = assay: Growth inhibition of human UACC62 cells after 48 hrs by SRB assay; format: functional; settings: UACC-62, 48 h; how it was run: as §2
ACHN = assay: Growth inhibition of human ACHN cells after 48 hrs by SRB assay; format: functional; how it was run: as §1
CAKI-1 = assay: Growth inhibition of human Caki1 cells after 48 hrs by SRB assay; format: functional; settings: CAKI-1, 48 h; how it was run: as §1
SF-268 = assay: Growth inhibition of human SF268 cells after 48 hrs by SRB assay; format: functional; settings: SF-268, 48 h; how it was run: as §1
HOP-62 = assay: Growth inhibition of human HOP62 cells after 48 hrs by SRB assay; format: functional; settings: HOP-62, 48 h; how it was run: as §1
K562 [2] = assay: Growth inhibition of human K562 cells after 48 hrs by trypan blue assay; format: functional, cell-based; settings: K562, 48 h
T47D = assay: Growth inhibition of human T47D cells after 48 hrs by SRB assay; format: functional; how it was run: as §2
[3] = Growth inhibition of human Hs 578T cells after 48 hrs by SRB assay; format: functional; how it was run: as §1
SNB-75 = assay: Growth inhibition of human SNB75 cells after 48 hrs by SRB assay; format: functional; settings: SNB-75, 48 h; how it was run: as §2
NCI-H226 = assay: Growth inhibition of human NCI-H226 cells after 48 hrs by SRB assay; format: functional; settings: NCI-H226, 48 h; how it was run: as §1
NCI/ADR-RES = assay: Growth inhibition of human NCI/ADR-RES cells after 48 hrs by SRB assay; format: functional; how it was run: as §1
EKVX = assay: Growth inhibition of human EKVX cells after 48 hrs by SRB assay; format: functional; how it was run: as §1
U-251 = assay: Growth inhibition of human U251 cells after 48 hrs by SRB assay; format: functional; settings: U-251, 48 h; how it was run: as §2
CCRF-CEM = assay: Growth inhibition of human CCRF-CEM cells after 48 hrs by SRB assay; format: functional; how it was run: as §1
HOP-92 = assay: Growth inhibition of human HOP92 cells after 48 hrs by SRB assay; format: functional; settings: HOP-92, 48 h; how it was run: as §1
MDA-MB-468 = assay: Growth inhibition of human MDA-MB-468 cells after 48 hrs by SRB assay; format: functional; settings: MDA-MB-468, 48 h; how it was run: as §1
NCI-H460 = assay: Growth inhibition of human NCI-H460 cells after 48 hrs by SRB assay; format: functional; settings: NCI-H460, 48 h; how it was run: as §1
A549 = assay: Growth inhibition of human A549 cells after 48 hrs by SRB assay; format: functional; settings: A549, 48 h; how it was run: as §1
K562 [4] = assay: Growth inhibition of human K562 cells after 48 hrs by SRB assay; format: functional; settings: K562, 48 h; how it was run: as §1
OVCAR-3 = assay: Growth inhibition of human OVCAR3 cells after 48 hrs by SRB assay; format: functional; settings: OVCAR-3, 48 h; how it was run: as §1
OVCAR-5 = assay: Growth inhibition of human OVCAR5 cells after 48 hrs by SRB assay; format: functional; settings: OVCAR-5, 48 h; how it was run: as §1
HCT-116 = assay: Growth inhibition of human HCT116 cells after 48 hrs by SRB assay; format: functional; settings: HCT-116, 48 h; how it was run: as §1
HT-29 = assay: Growth inhibition of human HT-29 cells after 48 hrs by SRB assay; format: functional; settings: HT-29, 48 h; how it was run: as §1
786-0 = assay: Growth inhibition of human 786-0 cells after 48 hrs by SRB assay; format: functional; settings: 786-0, 48 h; how it was run: as §1
SN12C = assay: Growth inhibition of human SN12C cells after 48 hrs by SRB assay; format: functional; how it was run: as §2
SNB-19 = assay: Growth inhibition of human SNB19 cells after 48 hrs by SRB assay; format: functional; settings: SNB-19, 48 h; how it was run: as §2
TK-10 = assay: Growth inhibition of human TK10 cells after 48 hrs by SRB assay; format: functional; settings: TK-10, 48 h; how it was run: as §2
MDA-MB-231 = assay: Growth inhibition of human MDA-MB-231 cells after 48 hrs by SRB assay; format: functional; settings: MDA-MB-231, 48 h; how it was run: as §1
LOX IMVI = assay: Growth inhibition of human LOXIMVI cells after 48 hrs by SRB assay; format: functional; how it was run: as §1
SF-539 = assay: Growth inhibition of human SF539 cells after 48 hrs by SRB assay; format: functional; settings: SF-539, 48 h; how it was run: as §1

With `NC(=O)c1cc(Br)ccc1NC(=O)/C=C/c1ccccc1` the GI50 (A498) was 1700 nM, the GI50 (DU-145) was 935 nM and the GI50 (COLO 205) was 917 nM. It also gave a GI50 (SK-MEL-28) of 839 nM, a GI50 (NCI-H23) of 1090 nM and an inhibition of growth at 10 µM (K562 [1]) of 62.4%. For the same molecule, the GI50 (Malme-3M) was 1210 nM, the GI50 (PC-3) was 684 nM and the GI50 (MDA-MB-435) was 231 nM. For the same molecule, the GI50 (M14) was 482 nM, the GI50 (BT-549) was 1410 nM and the GI50 (RPMI-8226) was 1030 nM. It also gave a GI50 (SK-MEL-5) of 435 nM, a GI50 (MCF7) of 569 nM and a GI50 (SW-620) of 705 nM. The GI50 (SF-295) was 625 nM, the GI50 (MOLT-4) was 1860 nM and the GI50 (RXF 393) was 444 nM. The GI50 (HCT-15) was 1040 nM, the GI50 (UO-31) was 1850 nM and the GI50 (SK-OV-3) was 1410 nM. For the same molecule, the GI50 (HL-60) was 346 nM, the GI50 (KM12) was 739 nM and the GI50 (UACC-62) was 782 nM. It also gave a GI50 (ACHN) of 3360 nM, a GI50 (CAKI-1) of 1340 nM and a GI50 (SF-268) of 1830 nM. For the same molecule, the GI50 (HOP-62) was 1510 nM, the IC50 (K562 [2]) was 5000 nM and the GI50 (T47D) was 1570 nM. The GI50 [3] was 624 nM, the GI50 (SNB-75) was 2070 nM and the GI50 (NCI-H226) was 2610 nM. The GI50 (NCI/ADR-RES) was 400 nM, the GI50 (EKVX) was 2410 nM and the GI50 (U-251) was 887 nM. It also gave a GI50 (CCRF-CEM) of 429 nM, a GI50 (HOP-92) of 1960 nM and a GI50 (MDA-MB-468) of 279 nM. It also gave a GI50 (NCI-H460) of 662 nM, a GI50 (A549) of 1020 nM and a GI50 (K562 [4]) of 415 nM. For the same molecule, the GI50 (OVCAR-3) was 349 nM, the GI50 (OVCAR-5) was 2920 nM and the GI50 (HCT-116) was 663 nM. For the same molecule, the GI50 (HT-29) was 527 nM, the GI50 (786-0) was 1760 nM and the GI50 (SN12C) was 2960 nM. It also gave a GI50 (SNB-19) of 2000 nM, a GI50 (TK-10) of 2670 nM and a GI50 (MDA-MB-231) of 2190 nM. The GI50 (LOX IMVI) was 3270 nM and the GI50 (SF-539) was 819 nM.

Source: ChEMBL document CHEMBL1795311, “Synthesis, antiproliferative activity, and mechanism of action of a series of 2-{[(2E)-3-phenylprop-2-enoyl]amino}benzamides” (Eur J Med Chem, 2011)
